# Screening results as filed in PubChem BioAssay.
# Many of the other results were omitted from the sample, so hits are more common in it than they were.
# IDH1 mut inh: inhibitors of human IDH1 R132H | IDH1 R132H reductase, diaphorase/resazurin fluorescence, 60 min | inhibition, % at 10 µM | O75874 | hit rate 0.18% among 70,000; in the data active means inhibition above about 34%; inconclusive means no clear call, values can overlap the other calls; inactive means below about 11%
# T cruzi growth-1: blocks T. cruzi growth in NIH3T3 culture; T. cruzi beta-gal in NIH3T3, GalScreen luminescence, 90 h; inhibition, % at 8.34 µM; hit rate 5.9% among 77,000; AID 624255;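 active means mean inhibition above about 93%, with at least 55% of replicates each passing it, limit read from the data, passing the limit was not always enough; inconclusive means only one of those two conditions holds; inactive means neither condition holds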
# GASC1 inh: KDM4C (human) demethylase inhibition; Q9H3R0; GST-KDM4C 2-372, H3K9me3 peptide, LANCE TR-FRET; inhibition, % at 12.5 µM; hit rate 0.15% among 96,000;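 active means mean replicate inhibition above about 25%, with at least 55% of replicates also reaching it, limit read from the data, passing the limit was not always enough; inconclusive means only one of those two conditions met; inactive means neither condition met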
# Target sequence (Q9H3R0 2-372 limits assumed): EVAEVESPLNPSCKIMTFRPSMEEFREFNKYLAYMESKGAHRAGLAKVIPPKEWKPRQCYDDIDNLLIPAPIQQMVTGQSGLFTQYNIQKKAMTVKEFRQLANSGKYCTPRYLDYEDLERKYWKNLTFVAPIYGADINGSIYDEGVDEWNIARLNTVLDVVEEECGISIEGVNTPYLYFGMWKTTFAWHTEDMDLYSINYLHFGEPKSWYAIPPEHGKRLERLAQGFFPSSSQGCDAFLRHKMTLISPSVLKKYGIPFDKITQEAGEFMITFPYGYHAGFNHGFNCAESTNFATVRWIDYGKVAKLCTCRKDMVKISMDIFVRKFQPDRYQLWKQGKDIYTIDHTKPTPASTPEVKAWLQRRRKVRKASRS
#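 Test system – GST-tagged GASC-1 (JMJD2C) catalytic fragment, aa 2-372 · Medium – HEPES buffer, pH 7.5, plus ascorbate · Reagent – H3K9me3 peptide with Fe(II)/2OG · Compound – one test concentration per compound · Timing – 30 min reaction, 60 min detection, RT · Technique – TR-FRET with Eu antibody and ULight streptavidin, EDTA stop · Read-out basis – inhibition from TR-FRET ratio decrease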
# T cruzi growth-2: blocks T. cruzi growth in NIH3T3 host cells | shares compounds with T cruzi growth-1 | T. cruzi beta-gal in NIH3T3, GalScreen luminescence, 90 h | inhibition, % at 8.35 µM | hit rate 72% among 5,600 | AID 651739;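 active means mean replicate inhibition above about 95% and at least 55% of replicates individually reaching it, limit read from the data; inconclusive means only one of the two criteria is met; inactive means neither criterion is met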
# T cruzi growth-3: Trypanosoma cruzi proliferation inhibition | shares compounds with T cruzi growth-1 | T. cruzi beta-gal in NIH3T3, GalScreen luminescence, 90 h | inhibition, % at 2.09 µM | hit rate 21% among 5,600;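 active means mean inhibition above about 95%, with at least 55% of replicates also reaching it, limit read from the data; inconclusive means meets just one of the two conditions; inactive means meets neither condition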
# 3T3 cytotox: kills mouse NIH/3T3 fibroblasts; hit rate 14% among 5,600; NIH/3T3 viability, CellTiter-Glo ATP luminescence, 90 h; cytotoxicity (signal decrease), % at 8.35 µM; shares compounds with T cruzi growth-1;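 active means mean signal decrease across replicates above about 35% based on untreated-well scatter, with enough replicates individually passing, limit read from the data; inconclusive means no rule stated though some were filed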
# NIH3T3 tox 2: kills mouse NIH/3T3 fibroblasts; shares compounds with T cruzi growth-1; NIH/3T3 viability, CellTiter-Glo ATP luminescence, 90 h; inhibition, % at 24.9 µM; hit rate 56% among 5,600;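 active means mean loss of cell viability signal at or above a set limit, and enough replicates individually reaching it; inconclusive means meets only the mean limit or only the replicate share; inactive means meets neither condition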
# A number is an active result; - = inactive; ? = inconclusive; . = not tested or not shown; + = active, no number.
SMILES,IDH1 mut inh,T cruzi growth-1,GASC1 inh,T cruzi growth-2,T cruzi growth-3,3T3 cytotox,NIH3T3 tox 2
COc1cccc(OCC(=O)Nc2ccc(-c3nc4ccccc4o3)cc2)c1,-,.,.,.,.,.,.
COc1cccc(S(=O)(=O)N(C)C[C@H]2OCc3cn(nn3)CCCC(=O)N([C@H](C)CO)C[C@H]2C)c1,.,-,-,.,.,.,.
Cc1c(C(=O)C2C(=O)C(=O)N(CCN3CCOCC3)C2c2ccccn2)cnn1-c1ccccc1 (configuration not stated),-,.,.,.,.,.,.
CC(=O)Nc1ccc(C(=O)CSc2nncn2C)cc1,-,.,.,.,.,.,.
COCC#Cc1cnc2c(c1)C(=O)N([C@H](C)CO)C[C@@H](C)[C@H](CN(C)C(=O)C1CC1)O2,.,97,-,-,-,-,-
O=S(=O)(c1ccc(-c2ccon2)s1)N(Cc1ccccn1)Cc1ccccn1,-,.,.,.,.,.,.
CS(=O)(=O)Nc1ccc2oc3ncccc3c(=O)c2c1,-,.,.,.,.,.,.
Cn1cnc(S(=O)(=O)N2CCCCN3[C@H](CO)[C@H](c4ccc(-c5ccccc5F)cc4)[C@H]3C2)c1,.,-,-,.,.,.,.
C[C@@H]1CN([C@H](C)CO)S(=O)(=O)c2ccc(C#Cc3ccc(F)cc3)cc2O[C@H]1CN(C)C(=O)c1ccccn1,.,-,-,.,.,.,.
CC(C)CC#Cc1ccc2c(c1)O[C@@H](CN(C)C(=O)c1ccncc1)[C@@H](C)CN([C@@H](C)CO)S2(=O)=O,-,107.1,-,?,-,-,62.4
C[C@H]1CN([C@@H](C)CO)C(=O)c2cccc(NC(=O)c3ccncc3)c2O[C@H]1CN(C)Cc1ccncc1,.,-,-,.,.,.,.
COc1ccccc1C1C(C(=O)c2sc(C)nc2C)C(=O)C(=O)N1CCCN1CCOCC1 (configuration not stated),-,.,.,.,.,.,.
CN(C)CC(=O)N1[C@@H]2c3ccc(-c4ccccc4)c(=O)n3C[C@@H]2[C@@H](CO)[C@@H]1C(=O)NC1CCC1,.,+,-,-,-,-,-
CCCNC(=O)C[C@H]1C[C@@H]2c3cc(NC(=O)Nc4ccc(OC)cc4)ccc3O[C@@H]2[C@H](CO)O1,-,-,-,.,.,.,.
COc1ccc(-c2cc3ccccc3oc2=O)cc1NC(=O)COc1ccc(Cl)cc1C,-,.,.,.,.,.,.
CCCC#Cc1ccc([C@@H]2[C@H](CO)N3CCCCN(S(=O)(=O)CC)C[C@@H]23)cc1,.,-,-,.,.,.,.
CC(=O)Nc1ccc2c(c1)C(=O)N(C)[C@@H]1CC[C@@H](CC(=O)NCC3CCCCC3)O[C@H]1CO2,.,99.1,-,-,-,-,-
COc1ccc(-c2c(C#N)c(SCC(N)=O)nc(C)c2C(=O)Nc2ccccc2)cc1,-,.,.,.,.,.,.
CC(=O)c1cccc(-n2nnnc2SCC(=O)Nc2ccccc2F)c1,-,.,.,.,.,.,.
CN(C)CC(=O)N1[C@H](C(=O)NC2CCCC2)[C@@H](CO)[C@@H]2Cn3c(ccc(-c4ccc(F)cc4)c3=O)[C@@H]21,.,105,-,-,-,-,-
CCC(=O)Nc1ccc2c(c1)OC[C@@H](C)N(C(=O)CC)C[C@@H](C)[C@H](OC)CN(C)C2=O,-,-,-,.,.,.,.
O=C(c1cccc(F)c1)N1CCCCN2[C@H](CO)[C@H](c3ccc(C#CC4(O)CCCC4)cc3)[C@@H]2C1,.,?,-,109,-,-,-
Cc1ccc(N(CC(=O)Nc2cc(Cl)ccc2C)S(C)(=O)=O)c(C)c1,-,.,.,.,.,.,.
COc1ccc(S(=O)(=O)Nc2cccc3c2O[C@H](CN(C)Cc2ccc(C(=O)O)cc2)[C@H](C)CN([C@@H](C)CO)C3=O)cc1,-,?,-,-,-,-,-
COCC(=O)N1[C@H](C#N)[C@@H](c2ccccc2)[C@@H]1CO,.,-,-,.,.,.,.
SMILES,IDH1 mut inh,T cruzi growth-1,GASC1 inh,T cruzi growth-2,T cruzi growth-3,3T3 cytotox,NIH3T3 tox 2
C[C@H](CO)N1C[C@H](C)[C@@H](CN(C)CC2CCCCC2)Oc2ccc(NC(=O)CCC(F)(F)F)cc2C1=O,.,?,.,-,-,-,-
C[C@@H]1CN([C@@H](C)CO)S(=O)(=O)c2ccc(C#Cc3ccccn3)cc2O[C@H]1CN(C)Cc1ccccc1,-,86,-,?,103,-,33
COc1ccc(S(=O)(=O)Nc2cccc3c2O[C@H](CN(C)Cc2ccc(C(=O)O)cc2)[C@@H](C)CN([C@H](C)CO)C3=O)cc1,-,-,-,.,.,.,.
C/C=C/c1ccc2c(c1)O[C@H](CN(C)Cc1ccccc1F)[C@H](C)CN([C@@H](C)CO)S2(=O)=O,-,120,-,111,-,36,105
Cc1ccccc1NC(=O)COc1ccc(N2CC(C(N)=O)CC2=O)cc1 (configuration not stated),-,.,.,.,.,.,.
COc1ccc(OC)c(-c2cc(C(=O)NCCc3ccccc3OC)c3ccccc3n2)c1,-,.,.,.,.,.,.
COc1cccc(C#Cc2cnc3c(c2)C(=O)N([C@H](C)CO)C[C@H](C)[C@H](CN(C)C)O3)c1,-,-,-,.,.,.,.
COc1cccc(S(=O)(=O)Nc2ccc3c(c2)[C@H]2C[C@H](CC(=O)NCc4ccccc4F)O[C@H](CO)[C@H]2O3)c1,-,143.5,-,97.9,-,-,-
COC(=O)c1cccc(NC(=O)CN(c2ccc(F)cc2)S(C)(=O)=O)c1C,-,.,.,.,.,.,.
CC(C)N(Cc1nc(-c2ccc(Cl)cc2)no1)S(=O)(=O)c1ccc2ccccc2c1,-,.,.,.,.,.,.
O=C(C[C@H]1C[C@H]2c3cc(NS(=O)(=O)c4ccc(F)cc4)ccc3O[C@H]2[C@H](CO)O1)NCc1ccc(-c2ccccc2)cc1,-,100.6,-,-,101.0,66.3,67.4
COc1cccc(NC(=O)N(C)C[C@@H]2Oc3cc(-c4ccccc4F)ccc3S(=O)(=O)N([C@@H](C)CO)C[C@H]2C)c1,-,-,-,.,.,.,.
CCN1[C@H](C(=O)N(C)C)[C@@H](CO)[C@@H]2Cn3c(ccc(-c4cccc(C(=O)N(C)C)c4)c3=O)[C@@H]21,.,100,-,-,-,-,-
COc1ccc(S(=O)(=O)Nc2ccc3c(c2)C(=O)N([C@@H](C)CO)C[C@H](C)[C@@H](CN(C)S(=O)(=O)c2ccc(F)cc2)OCCCC[C@@H](C)O3)cc1,-,-,-,.,.,.,.
Cc1ccc(S(=O)(=O)Nc2ccc3c(c2)C(=O)N([C@@H](C)CO)C[C@@H](C)[C@@H](CN(C)S(=O)(=O)c2ccc(Cl)cc2)OCCCC[C@@H](C)O3)cc1,.,-,-,.,.,.,.
